Results on six compounds are retold here after ChEMBL document CHEMBL1154732, “A 4-aminoquinoline derivative that markedly sensitizes tumor cell killing by Akt inhibitors with a minimum cytotoxicity to non-cancer cells” (2010).

Where only a bound is given, the exact number is not on record here.

Holding throughout (format): functional
Test [1] concerns MCF7. The experiment in a line: Cytotoxicity against human MCF7 cells after 48 hrs by SRB assay in presence of 0.4 uM 1-(1-(4-(7-phenyl-1H-imidazo[4,5-g]quinoxalin-6-yl)benzyl)piperidin-4-yl)-1H-benzo[d]imidazol-2(3H)-one. The essentials:
(§1)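 Breast cancer cells were grown in RPMI 1640 with 10% FBS and 2 mM L-glutamine at 37 °C, 5% CO2, seeded at 5000–10,000/well and allowed 24 h before dosing. Compounds were given as seven serially diluted concentrations for 48 h, with any partner drug held constant, at ≤0.1% final DMSO. Cells were TCA-fixed, SRB-stained and read at 515–564 nm. GI50 came from a variable-slope sigmoidal fit of growth relative to time-zero and untreated wells; values are means of triplicates from ≥3 experiments.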

Test [2] deals with MDA-MB-468. The experiment in a line: Cytotoxicity against human MDA-MB-468 cells after 48 hrs by SRB assay in presence of 0.04 uM (E)-5-(benzo[d]thiazol-2-yl)-3-ethyl-2-(2-(methyl(phenyl)amino)vinyl)-1-phenyl-1H-benzo[d]imidazol-3-ium iodide. Conditions: MDA-MB-468, 48 h. The essentials:
as §1

A short description of test [3]: Cytotoxicity against human 184B5 cells after 48 hrs by SRB assay. Conditions: 184B5, 48 h. An outline of the steps:
(§2)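 184B5 immortalized breast epithelial cells were grown in mammary epithelial basal medium with MEGM supplements at 37 °C, 5% CO2. Cells (5000–10,000/well) were preincubated 24 h, then exposed to seven concentrations for 48 h, with the listed partner drug fixed at its stated level. Cells were TCA-fixed, SRB-stained and read at 515–564 nm. Final DMSO was ≤0.1%.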

Test [4] deals with MDA-MB-468. The experiment in a line: Cytotoxicity against human MDA-MB-468 cells after 48 hrs by SRB assay in presence of 3.5 uM 4-(2-chloro-10H-phenoxazin-10-yl)-N,N-diethylbutan-1-amine hydrochloride. Conditions: MDA-MB-468, 48 h. The essentials: as §1
The test system of test [5] is MCF7. The experiment in a line: Cytotoxicity against human MCF7 cells after 48 hrs by SRB assay. Conditions: MCF7, 48 h. The essentials:
as §1

The test system of test [6] is MDA-MB-468. The experiment in a line: Cytotoxicity against human MDA-MB-468 cells after 48 hrs by SRB assay in presence of 0.5 uM 2-morpholino-8-phenyl-4H-chromen-4-one. Conditions: MDA-MB-468, 48 h. The essentials:
as §1

A short description of test [7]: Cytotoxicity against human 184B5 cells after 48 hrs by SRB assay in presence of 3.5 uM 4-(2-chloro-10H-phenoxazin-10-yl)-N,N-diethylbutan-1-amine hydrochloride. Conditions: 184B5, 48 h. An outline of the steps: as §2
Test [8] has as its system MDA-MB-231. Briefly: Cytotoxicity against human MDA-MB-231 cells after 48 hrs by SRB assay. Conditions: MDA-MB-231, 48 h. An outline of the steps:
as §1

Test [9] can be described thus: Cytotoxicity against human 184B5 cells after 48 hrs by SRB assay in presence of 0.4 uM 1-(1-(4-(7-phenyl-1H-imidazo[4,5-g]quinoxalin-6-yl)benzyl)piperidin-4-yl)-1H-benzo[d]imidazol-2(3H)-one. The essentials: as §2
Test [10] concerns MDA-MB-231. Briefly: Cytotoxicity against human MDA-MB-231 cells after 48 hrs by SRB assay in presence of 0.04 uM (E)-5-(benzo[d]thiazol-2-yl)-3-ethyl-2-(2-(methyl(phenyl)amino)vinyl)-1-phenyl-1H-benzo[d]imidazol-3-ium iodide. The following applies: MDA-MB-231, 48 h. The essentials:
as §1

Test [11] in a line: Cytotoxicity against human 184B5 cells after 48 hrs by SRB assay in presence of 0.5 uM 2-morpholino-8-phenyl-4H-chromen-4-one. The following applies: 184B5, 48 h. An outline of the steps:
as §2

Test [12] has as its system MCF7. The experiment in a line: Cytotoxicity against human MCF7 cells after 48 hrs by SRB assay in presence of 0.5 uM 2-morpholino-8-phenyl-4H-chromen-4-one. The following applies: MCF7, 48 h. An outline of the steps:
as §1

Test [13] deals with MDA-MB-231. The experiment in a line: Cytotoxicity against human MDA-MB-231 cells after 48 hrs by SRB assay in presence of 3.5 uM 4-(2-chloro-10H-phenoxazin-10-yl)-N,N-diethylbutan-1-amine hydrochloride. The following applies: MDA-MB-231, 48 h. An outline of the steps:
as §1

Test [14] concerns MDA-MB-231. The experiment in a line: Cytotoxicity against human MDA-MB-231 cells after 48 hrs by SRB assay in presence of 0.5 uM 2-morpholino-8-phenyl-4H-chromen-4-one. The following applies: MDA-MB-231, 48 h. An outline of the steps: as §1
The subject of test [15] is MDA-MB-468. Briefly: Cytotoxicity against human MDA-MB-468 cells after 48 hrs by SRB assay in presence of 0.4 uM 1-(1-(4-(7-phenyl-1H-imidazo[4,5-g]quinoxalin-6-yl)benzyl)piperidin-4-yl)-1H-benzo[d]imidazol-2(3H)-one. An outline of the steps:
as §1

Test [16] relates to MCF7. Briefly: Cytotoxicity against human MCF7 cells after 48 hrs by SRB assay in presence of 0.04 uM (E)-5-(benzo[d]thiazol-2-yl)-3-ethyl-2-(2-(methyl(phenyl)amino)vinyl)-1-phenyl-1H-benzo[d]imidazol-3-ium iodide. Conditions: MCF7, 48 h. An outline of the steps: as §1
Test [17] deals with MDA-MB-231. The experiment in a line: Cytotoxicity against human MDA-MB-231 cells after 48 hrs by SRB assay in presence of 0.4 uM 1-(1-(4-(7-phenyl-1H-imidazo[4,5-g]quinoxalin-6-yl)benzyl)piperidin-4-yl)-1H-benzo[d]imidazol-2(3H)-one. An outline of the steps: as §1
Test [18] relates to MCF7. Briefly: Cytotoxicity against human MCF7 cells after 48 hrs by SRB assay in presence of 3.5 uM 4-(2-chloro-10H-phenoxazin-10-yl)-N,N-diethylbutan-1-amine hydrochloride. The following applies: MCF7, 48 h. The essentials:
as §1

Test [19] concerns MDA-MB-468. The experiment in a line: Cytotoxicity against human MDA-MB-468 cells after 48 hrs by SRB assay. Conditions: MDA-MB-468, 48 h. An outline of the steps: as §1
Test [20] is described as follows: Cytotoxicity against human 184B5 cells after 48 hrs by SRB assay in presence of 0.04 uM (E)-5-(benzo[d]thiazol-2-yl)-3-ethyl-2-(2-(methyl(phenyl)amino)vinyl)-1-phenyl-1H-benzo[d]imidazol-3-ium iodide. The following applies: 184B5, 48 h. The essentials:
as §2

`CCCCNc1ccnc2cc(Cl)ccc12`: the GI50 worked out at 5600 nM in test [1]; 3.95 µM in test [2]; 18.4 µM in [3]; 4.3 µM in test [4]; 8.45 µM in test [5]; 7.42 µM in test [6]. Further, the GI50 in test [7] is 19.4 µM; in test [8], 15.9 µM; in [9], 16.6 µM; in test [10] it was 12.3 µM; in [11], more than 20 µM; in test [12] it was 9.55 µM. The GI50 was found to be 6500 nM in test [13]; 11.3 µM in test [14]; 7.09 µM in test [15]; 10.2 µM in [16]; 8.8 µM in test [17]; 11.4 µM in test [18]. In addition, the GI50 in [19] was 6.02 µM; in test [20] it was more than 20 µM.
On to `CN(C)CCNc1ccnc2cc(F)ccc12`, for which the GI50 came out at 1730 nM in test [1]; 4.87 µM in [2]; 40.4 µM in [3]; 4.61 µM in test [4]; 3.42 µM in test [5]; 7.62 µM in [6]. Further, the GI50 was more than 20 µM in [7]; 7.08 µM in test [8]; more than 20 µM in [9]; 2.5 µM in [10]; more than 20 µM in test [11]; 2.64 µM in test [12]. In addition, the GI50 in test [13] is 2000 nM; in [14], 9.45 µM; in [15] it was 4.95 µM; in [16], 2.56 µM; in test [17] it was 1.94 µM; in test [18], 3.26 µM. The GI50 was 8.73 µM in test [19] and more than 20 µM in test [20].
Turning to `COc1ccc2c(NCCN(C)C)ccnc2c1`, the GI50 was determined as 1820 nM in test [1]; 5.85 µM in test [2]; 44.6 µM in [3]; 5.66 µM in test [4]; 3.89 µM in [5]; 7.62 µM in test [6]. Further, the GI50 in test [7] is more than 20 µM; in test [9], more than 20 µM; in test [10], 4.49 µM; in [11], more than 20 µM; in test [12], 2.65 µM; in [13], 1240 nM. Further, the GI50 in test [14] stood at 9.45 µM; in [15] it was 5.91 µM; in test [16], 3.54 µM; in [17], 0.74 µM; in [18] it was 3.66 µM; in [19], 4.8 µM. Also, the GI50 in test [20] is more than 20 µM.
In the case of `CCCCNc1ccnc2cc(F)ccc12`, the GI50 in [1] came out at 1630 nM; in test [2], 2.69 µM; in test [3] it was 18.7 µM; in test [4] it was 1.44 µM; in test [5], 1.98 µM; in test [6], 3.5 µM. The GI50 in [7] came out at 8.19 µM; in [8], 6.32 µM; in [9], 14.9 µM; in [10] it was 7.25 µM; in test [11], 12.5 µM; in test [12] it was 3.17 µM. Further, the GI50 in test [13] stood at 3740 nM; in [14] it was 12.3 µM; in [15], 2.09 µM; in test [16], 5.78 µM; in test [17], 5.63 µM; in [18], 3.7 µM. Also, the GI50 in test [19] is 1.41 µM; in [20], 12.4 µM.
As for `CN(C)CCNc1ccnc2cc(Cl)ccc12`, the GI50 turned out to be 3320 nM in [1]; 3.43 µM in [2]; 44.5 µM in test [3]; 3.24 µM in test [4]; 15.4 µM in [5]; 19.3 µM in [6]. The GI50 in [7] was more than 20 µM; in test [8], 8.59 µM; in test [9] it was more than 20 µM; in test [10] it was 5.66 µM; in [11], more than 20 µM; in test [12] it was 7.54 µM. The GI50 in test [13] came to 740 nM; in test [14] it was 9.88 µM; in [15] it was 6.5 µM; in test [16], 4.96 µM; in test [17], 2.87 µM; in [18], 7.37 µM. Moreover, the GI50 was 13.3 µM in test [19] and more than 20 µM in test [20].
On to `CCN(CC)CCCC(C)Nc1ccnc2cc(Cl)ccc12` (stereo unspecified) [CHLOROQUINE PHOSPHATE], for which the GI50 is 5510 nM in [1]; 6.53 µM in [2]; 76.1 µM in [3]; 2.81 µM in [4]; 9.14 µM in test [6]; more than 20 µM in test [7]. Moreover, the GI50 in test [9] was more than 20 µM; in test [10], 8.33 µM; in test [11], more than 20 µM; in [12], 7.71 µM; in test [13] it was 6080 nM; in test [14] it was 18.8 µM. Moreover, the GI50 is 6.83 µM in test [15]; 7.54 µM in test [16]; 12.6 µM in test [17]; 11.8 µM in [18]; more than 20 µM in test [20].
